# Measurements reported in ChEMBL document CHEMBL1799973, “Design, synthesis, and cytotoxic evaluation of acyl derivatives of 3-aminonaphtho[2,3-b]thiophene-4,9-dione, a quinone-based system” (J Med Chem, 2011).
# Active and inactive are the calls of the source. No cut-off for these calls is given here.
# Experiments:
# U-937 = assay: Antitumor activity against human U937 cells after 24 to 48 hrs by MTT assay; type: functional, cell-based
# How it was run: (§1)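 MTT read-out. Cells grown at 37 °C in DMEM with 10 mM glucose, 10% fetal calf serum, penicillin/streptomycin and 2 mmol/L glutamine. Seeded at 10^5 cells per well and left 24 h to attach, then compound added over a range of concentrations and cells grown 24 or 48 h. MTT at 1 mg/mL for 2 h at 37 °C in the dark, formazan dissolved in DMSO, OD read at 550 nm. Values are % of vehicle control (0.5% DMSO); IC50 by linear and polynomial regression; triplicate.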
# SW-620 = assay: Antitumor activity against human SW620 cells after 24 to 48 hrs by MTT assay; type: functional, cell-based; how it was run: as §1
# [1] = Antitumor activity against human MDA231 cells after 24 to 48 hrs by MTT assay; type: functional, cell-based; conditions: MDA-MB-231; how it was run: as §1
# Caco-2 [2] = assay: Induction of cyclin A expression in human Caco2 cells at 1 uM after 48 hrs by Western blot analysis; type: functional
# How it was run: (§2)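 Caco-2 cells treated for 48 h (1 or 5 μM for Hsp27; 1 μM for cyclin A). Lysed in ice-cold 50 mM Tris, 150 mM NaCl, 10 mM EDTA, 1% Triton with protease inhibitors. Equal protein run on 8–12% SDS-PAGE and transferred to nitrocellulose. Primary antibody overnight in TBS/Tween/1% milk, then HRP secondary; bands detected by ECL.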
# Caco-2 [3] = assay: Cell cycle arrest in human Caco2 cells assessed as accumulation at S phase at 1 uM after 48 hrs by propidium iodide staining based flow cytometric analysis (reference value: 36%); type: functional
# Homo sapiens [4] = species on record: Homo sapiens; assay: Inhibition of human topoisomerase 2-mediated relaxation of supercoiled pBR322 DNA relaxation at 10 uM after 6 mins by agarose gel electrophoresis
# How it was run: (§3)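 Compound at 5 or 10 μM. Run 6 min at 37 °C and stopped with EDTA/SDS/glycerol dye. Products run on 1% agarose in 0.5× TBE at 4 V/cm for 1 h, stained with ethidium bromide, bands quantified.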
# Nucleic Acid [5] = assay: Binding affinity to poly(dG-dC).poly(dG-dC) DNA assessed as compound/DNA complex formation at 1 mM by STD NMR spectrophotometric analysis; type: nucleic-acid assay
# How it was run: (§4)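 Ligand at 1.0 mM with poly(dG-dC)·poly(dG-dC) at 50 μM (as phosphate groups), a 20:1 ligand excess, in H2O/D2O 9:1 with 100 mM phosphate-buffered saline, pH 7.1. Water suppressed by DPFGSE. STD effects taken relative to a reference spectrum with off-resonance saturation at δ −16 ppm, 2 s saturation, typically 512 scans. WaterLOGSY spectra recorded with and without DNA.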
# Caco-2 [6] = assay: Cell cycle arrest in human Caco2 cells assessed as accumulation at G2/M phase at 1 uM after 48 hrs by propidium iodide staining based flow cytometric analysis (reference value: 21%); type: functional
# Nucleic Acid [7] = assay: Binding affinity to poly(dG-dC).poly(dG-dC) DNA assessed as compound/DNA complex formation at 1 mM by WaterLOGSY NMR spectrophotometric analysis; type: nucleic-acid assay; how it was run: as §4
# Caco-2 [8] = assay: Cell cycle arrest in human Caco2 cells assessed as accumulation at G1 phase at 1 uM after 48 hrs by propidium iodide staining based flow cytometric analysis (reference value: 42%); type: functional
# Homo sapiens [9] = species on record: Homo sapiens; assay: Inhibition of human topoisomerase 2-mediated relaxation of supercoiled pBR322 DNA relaxation at 5 uM after 6 mins by agarose gel electrophoresis; how it was run: as §3
# Caco-2 [10] = assay: Antitumor activity against human undifferentiated Caco2 cells after 24 to 48 hrs by MTT assay; type: functional, cell-based; how it was run: as §1
# Nucleic Acid [11] = assay: Binding affinity to DNA assessed as binding mode index by measuring aliphatic signals by DF-STD spectrophotometric analysis; type: nucleic-acid assay
# How it was run: (§5)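 DF-STD NMR on poly(dG-dC)·poly(dG-dC) in H2O/D2O 9:1 with 100 mM phosphate-buffered saline, pH 7.1. Ligand 1.0 mM; DNA 50 μM as phosphate (20:1 ligand excess). Saturation is centred on the aromatic or low-field aliphatic region for 2 s, with a reference off-resonance at δ −16 ppm and 512 scans. The binding mode index is the relative response of ligand protons to base versus sugar/backbone saturation.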
# HT-29 = assay: Antitumor activity against human HT-29 cells after 24 to 48 hrs by MTT assay; type: functional, cell-based; how it was run: as §1
# Caco-2 [12] = assay: […] of cell differentiation in human Caco2 cells assessed as increase in ALP activity at 1 uM after 48 hrs; type: functional; set-up: scale not given: the % may be the effect or the level left
# How it was run: (§6)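 Caco-2 cells cultured 48 h with 0, 1, 5 or 10 μM compound. Attached and floating cells washed and lysed in 0.25% sodium deoxycholate. ALP activity measured with a diagnostic ALP reagent and protein by Bradford microassay. Activity expressed as units per mg protein, as a differentiation marker.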
# Homo sapiens [13] = species on record: Homo sapiens; assay: Inhibition of human topoisomerase 2-mediated relaxation of supercoiled pBR322 DNA relaxation after 6 mins by agarose gel electrophoresis
# MDA-MB-435 = assay: Antitumor activity against human MDA-MB-435 cells after 24 to 48 hrs by MTT assay; type: functional, cell-based
# How it was run: (§7)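 MTT read-out. Cells grown at 37 °C in DMEM with 10 mM glucose, 10% fetal calf serum, penicillin/streptomycin and 2 mmol/L glutamine. Seeded at 10^5 cells per well and left 24 h to attach, then compound added over a range of concentrations and cells grown 24 or 48 h. MTT at 1 mg/mL for 2 h at 37 °C in the dark, formazan dissolved in DMSO, OD read at 550 nm.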
# [14] = Antitumor activity against human IGROV cells after 24 to 48 hrs by MTT assay; type: functional, cell-based; how it was run: as §7
# SNB-19 = assay: Antitumor activity against human SNB19 cells after 24 to 48 hrs by MTT assay; type: functional, cell-based; how it was run: as §1
# MCF7 [15] = assay: Drug uptake in human MCF7 cells assessed as nuclear localization at 50 nM after 30 mins by confocal microscopic analysis; type: ADME, cell-based; conditions: mcf7, 0.5 h, 0.05 µM
# How it was run: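 Imaging in MCF-7 cells by confocal microscopy with 50 nM labeled compound. Cells fixed in paraformaldehyde for 30 min at 4 °C, permeabilized with Triton X-100 for 30 min at 4 °C, and nuclei stained with Hoechst 33342. Images taken with a 63× oil objective.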
# Nucleic Acid [16] = assay: Binding affinity to DNA assessed as binding mode index by measuring aromatic signals by DF-STD spectrophotometric analysis; type: nucleic-acid assay; how it was run: as §5
# [17] = Cardiotoxicity in rat H9c2 cells assessed as cell viability at 1 uM up to 120 hrs by MTT assay; type: toxicity, cell-based; conditions: read-out: Activity
# How it was run: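 Rat H9C2 cardiomyoblasts, passages 4–10, grown at 37 °C in DMEM with FBS, glutamine and penicillin/streptomycin. Plated at 2000 cells/well in quadruplicate and given compound at 1 μM for the indicated times. MTT reagent added for 2 h in the incubator, then absorbance read at 570 nm. Data are mean ± SD.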
# COLO 205 = assay: Antitumor activity against human COLO205 cells after 24 to 48 hrs by MTT assay; type: functional, cell-based; how it was run: as §1
# Caco-2 [18] = assay: Increase in Hsp27 protein expression in human Caco2 cells after 48 hrs by Western blot analysis; type: functional, cell-based; how it was run: as §2
# Caco-2 [19] = assay: Antitumor activity against human differentiated Caco2 cells after 24 to 48 hrs by MTT assay; type: cell-based; how it was run: as §1
# Caco-2 [20] = assay: Selectivity index, ratio IC50 for undifferentiated human Caco2 cells to IC50 for differentiated human Caco2 cells; type: functional
# How it was run: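 Ratio of MTT IC50 in undifferentiated to differentiated Caco-2 cells. MTT conditions: 24 or 48 h exposure, formazan dissolved in DMSO, read at 550 nm, IC50 by regression, triplicate.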
# Caco-2 [21] = assay: […] of cell differentiation in human Caco2 cells assessed as increase in ALP activity at 5 uM after 48 hrs; type: functional; set-up: scale not given: the % may be the effect or the level left; how it was run: as §6
# MCF7 [22] = assay: Cytotoxicity against human MCF7 cells; type: functional, cell-based; how it was run: as §1
# SF-295 = assay: Antitumor activity against human SF295 cells after 24 to 48 hrs by MTT assay; type: functional, cell-based; how it was run: as §1
# SK-MEL-28 = assay: Antitumor activity against human SK-MEL-28 cells after 24 to 48 hrs by MTT assay; type: functional, cell-based; how it was run: as §1
structure (smiles),measurement,setting,value
O=C1c2ccccc2C(=O)c2c(NC(=O)[C@@H]3CCCN3)csc21,IC50,U-937,0.9 µM
same,IC50,SW-620,5.4 µM
same,IC50,[1],6.7 µM
O=C(CCN1CCOCC1)Nc1csc2c1C(=O)c1ccccc1C2=O,IC50,U-937,7.2 µM
same,IC50,SW-620,20.1 µM
same,IC50,[1],10.1 µM
O=C(CN1CCOCC1)Nc1csc2c1C(=O)c1ccccc1C2=O,IC50,U-937,4.3 µM
same,IC50,SW-620,10.8 µM
same,IC50,[1],7.1 µM
N[C@@H](Cc1ccccc1)C(=O)Nc1csc2c1C(=O)c1ccccc1C2=O.O=C(O)C(F)(F)F,Activity,Caco-2 [2],inactive
same,Activity,Caco-2 [3],44%
same,inhibition,Homo sapiens [4],inactive
same,Activity,Nucleic Acid [5],inactive
same,Activity,Caco-2 [6],18%
same,IC50,U-937,> 40 µM
same,IC50,SW-620,30.5 µM
same,Activity,Nucleic Acid [7],inactive
same,IC50,[1],> 40 µM
same,Activity,Caco-2 [8],37%
same,inhibition,Homo sapiens [9],inactive
O=C(CO)Nc1csc2c1C(=O)c1ccccc1C2=O,IC50,U-937,15.1 µM
same,IC50,SW-620,18.5 µM
same,IC50,[1],10.1 µM
NCCCC[C@H](N)C(=O)Nc1csc2c1C(=O)c1ccccc1C2=O,IC50,U-937,20 µM
same,IC50,SW-620,> 40 µM
same,IC50,[1],> 40 µM
C[C@H](N)C(=O)Nc1csc2c1C(=O)c1ccccc1C2=O,IC50,U-937,9.1 µM
same,IC50,SW-620,12.4 µM
same,IC50,[1],> 40 µM
O=C(CCS)Nc1csc2c1C(=O)c1ccccc1C2=O,IC50,U-937,23.9 µM
same,IC50,SW-620,20.7 µM
same,IC50,[1],15.2 µM
O=C(CS)Nc1csc2c1C(=O)c1ccccc1C2=O,IC50,U-937,30.1 µM
same,IC50,SW-620,20.9 µM
same,IC50,[1],13.6 µM
NCC(=O)Nc1csc2c1C(=O)c1ccccc1C2=O,IC50,U-937,7 µM
same,IC50,SW-620,2.3 µM
same,IC50,[1],6.2 µM
CN(C)CCNCCC(=O)Nc1csc2c1C(=O)c1ccccc1C2=O.Cl.Cl,IC50,Caco-2 [10],0.8 µM
same,Activity,Caco-2 [2],43%
same,Activity,Nucleic Acid [11],0.9
same,IC50,HT-29,0.5 µM
same,Activity,Caco-2 [3],53%
same,Activity,Caco-2 [12],35%
same,Activity,Nucleic Acid [5],Active
same,Activity,Caco-2 [6],26%
same,inhibition,Homo sapiens [13],Dose-dependent effect
same,IC50,U-937,1.3 µM
same,IC50,MDA-MB-435,0.5 µM
same,IC50,[14],2 µM
same,IC50,SW-620,0.6 µM
same,IC50,SNB-19,0.9 µM
same,Drug uptake,MCF7 [15],Active
same,Activity,Nucleic Acid [16],1.01
same,Activity,Nucleic Acid [7],Active
same,"viability at 120 h, 1 µM",[17],76%
same,IC50,COLO 205,1.1 µM
same,Activity,Caco-2 [18],Dose-dependent effect
same,IC50,[1],2 µM
same,IC50,Caco-2 [19],3.8 µM
same,Activity,Caco-2 [8],20%
same,Ratio IC50,Caco-2 [20],0.21
same,Activity,Caco-2 [21],>180%
same,IC50,MCF7 [22],0.6 µM
same,IC50,SF-295,0.6 µM
same,IC50,SK-MEL-28,0.3 µM
Nc1csc2c1C(=O)c1ccccc1C2=O,IC50,U-937,10.1 µM
same,IC50,SW-620,4 µM
same,IC50,[1],11.3 µM
same,IC50,MCF7 [22],3.2 µM
CCN(CC)CC(=O)Nc1csc2c1C(=O)c1ccccc1C2=O,IC50,U-937,5.1 µM
same,IC50,SW-620,4 µM
same,IC50,[1],8.5 µM
NCCC(=O)Nc1csc2c1C(=O)c1ccccc1C2=O.O=C(O)C(F)(F)F,IC50,Caco-2 [10],2.6 µM
same,IC50,HT-29,0.6 µM
same,IC50,U-937,1.7 µM
same,IC50,MDA-MB-435,0.4 µM
same,IC50,[14],1.2 µM
same,IC50,SW-620,0.8 µM
same,IC50,SNB-19,1.6 µM
same,IC50,COLO 205,0.4 µM
same,IC50,[1],3.7 µM
same,IC50,Caco-2 [19],6.1 µM
same,Ratio IC50,Caco-2 [20],0.43
same,IC50,SF-295,2.8 µM
same,IC50,SK-MEL-28,1.5 µM
CN(C)CCNCC(=O)Nc1csc2c1C(=O)c1ccccc1C2=O,IC50,U-937,4 µM
same,IC50,SW-620,2.1 µM
same,IC50,[1],4.9 µM
CCCNC(=O)Nc1csc2c1C(=O)c1ccccc1C2=O,IC50,U-937,10.1 µM
same,IC50,SW-620,6.5 µM
same,IC50,[1],9.5 µM
O=C(CCO)Nc1csc2c1C(=O)c1ccccc1C2=O,IC50,U-937,15 µM
same,IC50,SW-620,20.3 µM
same,IC50,[1],9.2 µM
CN(C)CCNC(=O)Nc1csc2c1C(=O)c1ccccc1C2=O,IC50,U-937,9.8 µM
same,IC50,SW-620,5.9 µM
same,IC50,[1],8.7 µM
